What was measured:
[1] = Cytotoxicity against human A2780cis cells incubated for 72 hrs by SRB assay; assay type: functional, cell-based
Procedure, shortened: (§1)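 Cells plated in 96-well format and left 24 h, then exposed to serial dilutions of compound for 72 h; growth read by sulforhodamine B staining. Media held 10 % fetal bovine serum and 1 % penicillin-streptomycin. IC50 taken from dose-response curves, means of 2 independent experiments.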

A2780 = assay: Cytotoxicity against human A2780 cells incubated for 72 hrs by SRB assay; assay type: functional, cell-based; conditions: A2780, 72 h; procedure, shortened: as §1
[2] = Drug accumulation in human HT-29 cells at 500 nM incubated for 30 mins by fluorescence based analysis; assay type: ADME, cell-based; conditions: ht-29, 0.5 h, 0.5 µM
Procedure, shortened: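 Live-cell imaging in HT29 cells seeded at 20.000 per well and grown 48 h, then switched to phenol-red-free RPMI 1640. Co-treated with compound at 500 nM, HypoxySense 680 (1:2000, CAIX probe) and Hoechst 33342 nuclear stain. Imaged after 30 min by fluorescence microscopy at Ex/Em 385/425 nm (Hoechst), 555/592 nm (compounds) and 630/681 nm (HypoxySense).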

[3] = Cytotoxicity against human CCD-18Co cells incubated for 72 hrs by SRB assay; assay type: toxicity, cell-based; procedure, shortened: as §1
HT-29 = assay: Cytotoxicity against human HT-29 cells incubated for 72 hrs by SRB assay; assay type: functional, cell-based; conditions: HT-29, 72 h; procedure, shortened: as §1
[4] = Selectivity index, ratio of IC50 for human CCD-18Co cells to IC50 for human A2780cis cells
Procedure, shortened: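 Selectivity index calculated as the ratio of the 72 h SRB IC50 in non-malignant CCD18Co fibroblasts to that in A2780cis.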

[5] = Resistance index, ratio of IC50 for human A2780cis cells to IC50 for human A2780cis cells; assay type: functional; conditions: in the assay text read “to IC50 for human A2780 cells” for “to IC50 for human A2780cis cells”
Procedure, shortened: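 Resistance index calculated as the ratio of the 72 h SRB IC50 in A2780cis to that in parental A2780.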

MCF7 = assay: Cytotoxicity against human MCF7 cells incubated for 72 hrs by SRB assay; assay type: functional, cell-based; conditions: MCF7, 72 h
Procedure, shortened: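 Cells plated in 96-well format and left 24 h, then exposed to serial dilutions of compound for 72 h; growth read by sulforhodamine B staining. Media held 10 % fetal bovine serum and 1 % penicillin-streptomycin.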

A549 = assay: Cytotoxicity against human A549 cells incubated for 72 hrs by SRB assay; assay type: functional, cell-based; conditions: A549, 72 h; procedure, shortened: as §1

For `CCN(CC)c1ccc2c(-c3ccccc3C(=O)N3CCN(C(=O)c4ccc(CCSc5c(F)c(F)c(S(N)(=O)=O)c(NC6CCCCCCCCCCC6)c5F)cc4)CC3)c3ccc(=[N+](CC)CC)cc-3oc2c1.[Cl-]`, the IC50 [1] was 450 nM, the IC50 (A2780) was 240 nM and the Drug uptake [2] was “Active”. For the same compound, the IC50 at 72 h [3] was 550 nM, the IC50 (HT-29) was 320 nM and the “Ratio IC50” value [4] was 1.22. For the same compound, the “Ratio IC50” value [5] was 1.87, the IC50 (MCF7) was 260 nM and the IC50 (A549) was 590 nM.

In the case of `CCN(CC)c1ccc2c(-c3ccccc3C(=O)N3CCN(C(=O)c4ccc(CCSc5c(F)c(F)c(S(N)(=O)=O)c(NC[C@]6(C)CCC[C@]7(C)c8ccc(C(C)C)cc8CC[C@@H]67)c5F)cc4)CC3)c3ccc(=[N+](CC)CC)cc-3oc2c1.[Cl-]`, the IC50 [1] is reported as 460 nM, the IC50 (A2780) is reported as 380 nM and the Drug uptake [2] is reported as “Active”. For the same compound, the IC50 at 72 h [3] was 1020 nM, the IC50 (HT-29) was 530 nM and the “Ratio IC50” value [4] was 2.22. For the same compound, the “Ratio IC50” value [5] was 1.21, the IC50 (MCF7) was 410 nM and the IC50 (A549) was 710 nM.

In the case of `COc1cccc2c1C(=O)c1c(O)c3c(c(O)c1C2=O)C[C@@](O)(C(=O)CO)C[C@@H]3O[C@H]1C[C@H](N)[C@H](O)[C@H](C)O1` [DOXORUBICIN], the IC50 [1] is reported as 99 nM, the IC50 at 72 h [3] is reported as 269 nM and the IC50 (HT-29) is reported as 86 nM. It also gave an IC50 (A549) of 23 nM.
